Experimental data from ChEMBL document CHEMBL1138465, “N-aryl-oxazolidin-2-imine muscle selective androgen receptor modulators enhance potency through pharmacophore reorientation” (J Med Chem, 2009).
Converted amounts (≈) assume the structure as drawn.

How the values were obtained:
Androgen receptor [1] = biological target: T1, Androgen receptor (Homo sapiens, UniProt P10275); experiment: Displacement of [3H[DHT from androgen receptor endogenously expressed in human MDA-MB-453 cells; assay type: cell-based
T1 sequence (P10275 whole entry): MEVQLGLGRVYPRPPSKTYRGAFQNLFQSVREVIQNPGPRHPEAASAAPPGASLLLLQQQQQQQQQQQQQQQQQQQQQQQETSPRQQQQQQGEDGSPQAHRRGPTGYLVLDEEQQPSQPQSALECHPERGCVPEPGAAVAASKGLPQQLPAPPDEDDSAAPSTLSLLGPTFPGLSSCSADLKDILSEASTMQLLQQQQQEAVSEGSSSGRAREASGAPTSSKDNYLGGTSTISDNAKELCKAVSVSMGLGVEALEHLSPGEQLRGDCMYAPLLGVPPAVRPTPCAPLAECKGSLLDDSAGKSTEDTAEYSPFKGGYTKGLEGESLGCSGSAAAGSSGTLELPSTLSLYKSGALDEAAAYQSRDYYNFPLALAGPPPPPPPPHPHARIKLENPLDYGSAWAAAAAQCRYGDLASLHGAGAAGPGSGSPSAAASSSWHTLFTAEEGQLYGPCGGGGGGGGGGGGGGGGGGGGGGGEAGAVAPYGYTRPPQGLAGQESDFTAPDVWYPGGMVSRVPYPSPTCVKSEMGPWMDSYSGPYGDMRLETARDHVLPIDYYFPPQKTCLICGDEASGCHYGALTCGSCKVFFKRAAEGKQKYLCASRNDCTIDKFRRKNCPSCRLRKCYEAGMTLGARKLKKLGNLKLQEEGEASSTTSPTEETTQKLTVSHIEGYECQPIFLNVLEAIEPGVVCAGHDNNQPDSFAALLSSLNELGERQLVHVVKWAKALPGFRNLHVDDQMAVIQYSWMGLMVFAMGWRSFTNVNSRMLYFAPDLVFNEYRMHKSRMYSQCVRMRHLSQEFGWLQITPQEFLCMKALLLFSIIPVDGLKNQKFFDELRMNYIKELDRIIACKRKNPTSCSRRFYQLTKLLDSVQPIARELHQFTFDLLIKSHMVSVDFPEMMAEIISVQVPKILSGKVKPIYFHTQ

Androgen receptor [2] = biological target: T2, Androgen receptor (Rattus norvegicus, UniProt P15207); experiment: Agonist activity at rat androgen receptor expressed in mouse skeletal muscle C2C12 cells assessed as transcriptional activation after 24 hrs by androgen-specific response element driven luciferase reporter gene assay; assay type: functional, cell-based
T2 sequence (P15207 whole entry): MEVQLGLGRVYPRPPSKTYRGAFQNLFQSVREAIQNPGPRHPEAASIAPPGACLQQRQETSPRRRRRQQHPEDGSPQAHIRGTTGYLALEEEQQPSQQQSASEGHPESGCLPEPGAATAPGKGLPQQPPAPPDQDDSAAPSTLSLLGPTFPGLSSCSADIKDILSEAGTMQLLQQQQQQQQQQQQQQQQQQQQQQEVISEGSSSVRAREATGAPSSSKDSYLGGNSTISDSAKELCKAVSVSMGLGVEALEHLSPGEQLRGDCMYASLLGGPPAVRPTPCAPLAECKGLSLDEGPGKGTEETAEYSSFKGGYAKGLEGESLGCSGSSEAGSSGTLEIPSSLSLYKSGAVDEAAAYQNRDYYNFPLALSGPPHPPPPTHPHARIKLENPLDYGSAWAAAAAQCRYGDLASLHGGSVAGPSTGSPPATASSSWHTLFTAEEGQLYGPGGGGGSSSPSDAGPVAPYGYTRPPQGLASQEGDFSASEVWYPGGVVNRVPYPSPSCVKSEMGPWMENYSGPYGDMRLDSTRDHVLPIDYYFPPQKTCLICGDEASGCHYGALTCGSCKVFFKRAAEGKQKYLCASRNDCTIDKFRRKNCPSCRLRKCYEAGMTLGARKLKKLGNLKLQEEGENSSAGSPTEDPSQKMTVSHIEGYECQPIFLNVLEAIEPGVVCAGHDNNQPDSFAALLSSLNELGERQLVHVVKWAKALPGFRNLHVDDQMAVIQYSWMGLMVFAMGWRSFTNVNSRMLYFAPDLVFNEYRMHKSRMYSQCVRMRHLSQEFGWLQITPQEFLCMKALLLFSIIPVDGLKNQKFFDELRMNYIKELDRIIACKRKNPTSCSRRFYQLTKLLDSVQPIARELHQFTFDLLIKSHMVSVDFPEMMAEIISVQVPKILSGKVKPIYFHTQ

[3] = Aqueous solubility of the compound; assay type: physicochemical
Androgen receptor [4] = biological target: T2, Androgen receptor; experiment: Intrinsic activity at rat androgen receptor expressed in mouse skeletal muscle C2C12 cells assessed as transcriptional activation after 24 hrs by androgen-specific response element driven luciferase reporter gene assay relative to control; assay type: cell-based
Androgen receptor [5] = biological target: T2, Androgen receptor; experiment: […] at rat AR expressed in mouse skeletal muscle C2C12 cells assessed as transcriptional activation after 24 hrs by androgen-specific response element driven luciferase reporter gene assay; assay type: functional, cell-based
Rattus norvegicus [6] = experiment: Anabolic activity in castrated male Harlan Sprague-Dawley rat assessed as intact growth of Levator ani muscle at 0.1 mg/kg, po after 14 days; assay type: functional
Rattus norvegicus [7] = experiment: Anabolic activity in castrated male Harlan Sprague-Dawley rat assessed as intact growth of prostate at 0.00001 mg/kg, po after 14 days; assay type: functional, Prostate gland; conditions: dose 1e-05 mg/kg
Rattus norvegicus [8] = experiment: Anabolic activity in castrated male Harlan Sprague-Dawley rat assessed as intact growth of prostate at 0.01 mg/kg, po after 14 days; assay type: functional, Prostate gland
Rattus norvegicus [9] = experiment: Anabolic activity in castrated male Harlan Sprague-Dawley rat assessed as intact growth of Levator ani muscle at 0.01 mg/kg, po after 14 days; assay type: functional
Rattus norvegicus [10] = experiment: Anabolic activity in castrated male Harlan Sprague-Dawley rat assessed as intact growth of Levator ani muscle at 0.0001 mg/kg, po after 14 days; assay type: functional
Rattus norvegicus [11] = experiment: Anabolic activity in sc dosed castrated male Harlan Sprague-Dawley rat assessed as intact growth of prostate after 14 days; assay type: functional; conditions: Prostate gland, 336 h
Rattus norvegicus [12] = experiment: Anabolic activity in po dosed castrated male Harlan Sprague-Dawley rat assessed as intact growth of Levator ani muscle after 14 days; assay type: functional; conditions: 336 h
Rattus norvegicus [13] = experiment: Anabolic activity in castrated male Harlan Sprague-Dawley rat assessed as intact growth of prostate at 0.1 mg/kg, po after 14 days; assay type: functional, Prostate gland
Rattus norvegicus [14] = experiment: Anabolic activity in castrated male Harlan Sprague-Dawley rat assessed as intact growth of Levator ani muscle at 0.03 mg/kg, po after 14 days; assay type: functional
Rattus norvegicus [15] = experiment: Anabolic activity in castrated male Harlan Sprague-Dawley rat assessed as intact growth of prostate at 0.03 mg/kg, po after 14 days; assay type: functional, Prostate gland
Rattus norvegicus [16] = experiment: Anabolic activity in castrated male Harlan Sprague-Dawley rat assessed as intact growth of Levator ani muscle at 0.00001 mg/kg, po after 14 days; assay type: functional; conditions: dose 1e-05 mg/kg
Rattus norvegicus [17] = experiment: Anabolic activity in sc dosed castrated male Harlan Sprague-Dawley rat assessed as intact growth of Levator ani muscle after 14 days; assay type: functional; conditions: 336 h
Rattus norvegicus [18] = experiment: Anabolic activity in castrated male Harlan Sprague-Dawley rat assessed as intact growth of Levator ani muscle at 0.001 mg/kg, po after 14 days; assay type: functional
[19] = AUC in rat at 5 mg/kg, po; assay type: ADME, organism-based; design: dose 5 mg/kg, route oral; conditions: plasma
Rattus norvegicus [20] = experiment: Anabolic activity in castrated male Harlan Sprague-Dawley rat assessed as intact growth of Levator ani muscle at 0.3 mg/kg, po after 14 days; assay type: functional
Rattus norvegicus [21] = experiment: Anabolic activity in castrated male Harlan Sprague-Dawley rat assessed as intact growth of prostate at 0.0001 mg/kg, po after 14 days; assay type: functional, Prostate gland
[22] = Chemical stability in 0.1N HCl assessed as drug remaining after 24 hrs; assay type: physicochemical; conditions: read-out: Stability
Procedure, shortened: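 Compound held in solution in 0.1 N HCl at 37 °C for 24 h, used as a model of gut pH; the percentage of intact compound remaining at 24 h was the read-out.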

Rattus norvegicus [23] = experiment: Anabolic activity in po dosed castrated male Harlan Sprague-Dawley rat assessed as intact growth of prostate after 14 days; assay type: functional; conditions: Prostate gland, 336 h
Rattus norvegicus [24] = experiment: Anabolic activity in castrated male Harlan Sprague-Dawley rat assessed as intact growth of prostate at 0.001 mg/kg, po after 14 days; assay type: functional, Prostate gland
Rattus norvegicus [25] = experiment: Anabolic activity in castrated male Harlan Sprague-Dawley rat assessed as intact growth of prostate at 0.3 mg/kg, po after 14 days; assay type: functional, Prostate gland

SMILES | Ki (Androgen receptor [1]) | EC50 (Androgen receptor [2]) | also measured
Cc1c(/N=C2\N(C)C[C@@H]3[C@H](O)CCN23)ccc(C#N)c1Cl | 1.9 nM | 44 nM | –
Cc1c(/N=C2\OC[C@@H]3[C@@H](O)CCN23)ccc(C#N)c1Cl | 0.3 nM | 14 nM | –
Cc1c(/N=C2\O[C@H](C(F)(F)F)[C@@H]3[C@@H](O)CCN23)ccc(C#N)c1Cl | 0.2 nM | 19 nM | –
Cc1c(N2C(=O)[C@@H]3[C@H](O)CCN3C2=O)ccc(C#N)c1Cl | – | – | solubility [3]: 19 µg/mL (≈ 62.1 µM)
Cc1c(/N=C2\O[C@@H](C(F)(F)F)[C@@H]3[C@H](O)CCN23)ccc(C#N)c1Cl | 0.3 nM | 1.4 nM | –
Cc1c(/N=C2\N(C(N)=O)C[C@@H]3[C@H](O)CCN23)ccc(C#N)c1Cl | 19 nM | – | EC50 (Androgen receptor [4]): Active
CC[C@H]1[C@@H]2[C@@H](O)CCN2C(=O)N1c1ccc(C#N)c(Cl)c1C | – | 1.8 nM | –
Cc1c(/N=C2\OC(C(C)C)[C@@H]3[C@H](O)CCN23)ccc(C#N)c1Cl (single isomer, unassigned) | 0.7 nM | 3.7 nM | –
Cc1c(N2C(NC#N)N3CC[C@H](O)[C@H]3[C@@H]2C)ccc(C#N)c1Cl (stereo partly specified) | 17 nM | 1110 nM | –
Cc1c(/N=C2\NC[C@@H]3[C@H](O)CCN23)ccc(C#N)c1Cl | 10 nM | – | EC50 (Androgen receptor [5]): 1800 nM
Cc1c(/N=C2\O[C@H](C(F)(F)F)[C@@H]3[C@H](O)CCN23)ccc(C#N)c1Cl | 2.3 nM | 1.1 nM | –
Cc1c(/N=C2\O[C@@H](C(F)(F)F)[C@@H]3[C@@H](O)CCN23)ccc(C#N)c1Cl | 0.3 nM | 0.2 nM | Activity (Rattus norvegicus [6]): 100.5%; Activity (Rattus norvegicus [7]): 2.6%; Activity (Rattus norvegicus [8]): 38.8%; Activity (Rattus norvegicus [9]): 109.3%; Activity (Rattus norvegicus [10]): 25%; ED50 (Rattus norvegicus [11]): 0.42 mg/kg; ED50 (Rattus norvegicus [12]): 0.0009 mg/kg; Activity (Rattus norvegicus [13]): 103%; Activity (Rattus norvegicus [14]): 103.5%; Activity (Rattus norvegicus [15]): 72.9%; Activity (Rattus norvegicus [16]): 21%; ED50 (Rattus norvegicus [17]): 0.21 mg/kg; Activity (Rattus norvegicus [18]): 59%; AUC [19]: 5.8 µM·h; Activity (Rattus norvegicus [20]): 103.9%; Activity (Rattus norvegicus [21]): 3.6%; remaining at 24 h [22]: 0.41%; ED50 (Rattus norvegicus [23]): 0.0143 mg/kg; Activity (Rattus norvegicus [24]): 9.5%; Activity (Rattus norvegicus [25]): 104.5%
Cc1c(N2C[C@@H]3[C@H](O)CCN3C2=O)ccc(C#N)c1Cl | 6 nM | 6.4 nM | –
Cc1c(/N=C2\OC[C@@H]3[C@H](O)CCN23)ccc(C#N)c1Cl | 0.8 nM | 4.8 nM | –
